Published values pooled from the literature.
ALK: ALK tyrosine kinase receptor (ALK, Homo sapiens, UniProt Q9UM73)
CCR2: C-C chemokine receptor type 2 (CCR2, Homo sapiens, UniProt P41597)
SIRT6: NAD-dependent protein deacylase sirtuin-6 (SIRT6, Homo sapiens, UniProt Q8N6T7)
SLC47A1: Multidrug and toxin extrusion protein 1 (SLC47A1, Homo sapiens, UniProt Q96FL8)

Cc1cc(-c2cc(C#N)ccc2O[C@@H]2C[C@]2(CN(C)C)c2ccc(F)cc2F)n[nH]1 (racemic)
IC50 (ALK; enzyme activity, inhibitor, TR-FRET): 0.11 µM

OCc1cc(C(O)CNCCCCCCOCCCCc2ccccc2)ccc1O (stereo not shown)
IC50 (C-C chemokine receptor type 5 (CCR5, Homo sapiens, UniProt P51681); calcium signal, antagonist): 64.6 µM

CCc1nc[nH]c1-c1ccnc(Nc2ccc(N3CCOCC3)cc2)c1
IC50 (Mitogen-activated protein kinase 10 (MAPK10, Homo sapiens, UniProt P53779); enzyme activity, inhibitor, ELISA): 1.2 µM

CN(Cc1ccc(NC(=O)C2=Cc3cc(-c4ccc(OCCCO)cc4)ccc3CCC2)cc1)C1CCOCC1
IC50 (CCR2; calcium signal, antagonist): 0.045 µM

Cc1cc(Nc2cc(CN3CCOCC3)c3nc(C)c(Cc4ccc(Cl)cc4F)n3n2)n[nH]1
IC50 (Vascular endothelial growth factor receptor 3 (FLT4, Homo sapiens, UniProt P35916); enzyme activity, inhibitor, TR-FRET): 0.025 µM

Cc1cc(-c2cccc(OC(F)(F)F)c2)[nH]n1
IC50 (ALK; enzyme activity, inhibitor, TR-FRET): 95 µM

C=C(C)C(CC=C(C)C)Cc1c(O)cc(OC)c2c1O[C@H](c1ccc(O)cc1O)CC2=O (single isomer, unassigned; (-))
IC50 (Fatty acid synthase (FASN, Gallus gallus, UniProt P12276); enzyme activity, inhibitor, radiometric): 10.3 µM

O=C(O)CC(=O)C(=O)O
IC50 (LDHA (Oryctolagus cuniculus, UniProt P13491); enzyme activity, inhibitor): 3320 µM

NC(=O)c1ccc(C(=O)NOCc2ccc(Sc3cc(Cl)cc(Cl)c3)c(C(F)(F)F)c2)cc1
IC50 (SIRT6; enzyme activity, inhibitor, fluorescence): 1.24 µM

Cc1nc2ccc(Br)cc2c(=O)n1/N=C/c1ccc(C(=O)O)cc1
IC50 (Cathepsin B (CTSB, Homo sapiens, UniProt P07858); enzyme activity, inhibitor): 33.5 µM

NC(=O)c1ccc(C(=O)NOCc2ccc(Sc3ccc(C(F)(F)F)cc3)c(C(F)(F)F)c2)cc1
IC50 (SIRT6; enzyme activity, inhibitor, fluorescence): 1.79 µM

CC(C)(C)Nc1nc(N)c(C(=O)c2ccc(Cl)cc2)s1
IC50 (Cyclin-dependent kinase 2 (CDK2, Homo sapiens, UniProt P24941); enzyme activity, inhibitor, mobility shift): 4.9 µM

CCS(=O)(=O)N1CC(CC#N)(n2cc(-c3ncnc4[nH]ccc34)cn2)C1
IC50 (SLC47A1; transporter uptake, inhibitor, radiometric; 2 min): 76.7 µM

N#Cc1ccc(CONC(=O)c2ccc(C(N)=O)cc2)cc1
IC50 (SIRT6; enzyme activity, inhibitor, fluorescence): 11.7 µM

COc1ccc(-c2ccc3[nH]c4ncc(-c5cccc([N+](=O)[O-])c5)cc4c3c2)cc1
IC50 (ALK; enzyme activity, inhibitor, ELISA): 9.3 µM

NC(=O)c1ccc(C(=O)NOCc2ccc(Sc3ccc(F)cc3)c(C(F)(F)F)c2)cc1
IC50 (SIRT6; enzyme activity, inhibitor, fluorescence): 2.35 µM

CC(=O)c1ccc2[nH]c3nc(C)ccc3c2c1
IC50 (ALK; enzyme activity, inhibitor, ELISA): > 10 µM

CN(C(=O)n1cnc(-c2ccc[n+]([O-])c2)c1)C1CCCCC1
IC50 (SLC47A1; transporter uptake, inhibitor; MDCK-II): > 33.3 µM

NC(=O)c1ccc(C(=O)NOCc2ccc(-n3cccn3)cc2)cc1
IC50 (SIRT6; enzyme activity, inhibitor, fluorescence): 2.23 µM

CN1CCN(c2ccc(Nc3ncc4cc(C#N)c(=O)n(C5CCCC5)c4n3)cc2)CC1
IC50 (Serine/threonine-protein kinase D3 (PRKD3, Homo sapiens, UniProt O94806); enzyme activity, inhibitor): 0.0709 µM

NS(=O)(=O)c1ccc(C(=O)NOCc2ccccc2)cc1
IC50 (SIRT6; enzyme activity, inhibitor, fluorescence): 116 µM

CN(Cc1ccc(NC(=O)C2=Cc3cc(-c4ccc(OCCCCCO)cc4)ccc3CCC2)cc1)C1CCOCC1
IC50 (CCR2; ligand displacement, radioligand; cell membranes): 0.326 µM
